Assay results of several laboratories.
Lines come from different studies, so protocols differ.
Technique: competition with immobilised ligand
JAK3 JH1: Tyrosine-protein kinase JAK3, JH1 (JAK3, Homo sapiens, UniProt P52333)
JAK3: Tyrosine-protein kinase JAK3 (JAK3, Homo sapiens, UniProt P52333)

| SMILES | target | effect on | tested at | remaining binding [%] |
| --- | --- | --- | --- | --- |
| CC(=O)N1CCC(c2ccc(C(=O)NC(=N)N)cc2C(F)(F)F)CC1 | JAK3 JH1 | cell-free assay | 1 µM | 100 |
| CN(C)c1nccc(-c2cnc3ncccn23)n1 | JAK3 JH1 | cell-free assay | 1 µM | 93 |
| CCN1CCN(Cc2ccc(C(=O)Nc3ccc(C)c(Oc4ccc5c(c4)CC(=O)N5)c3)cc2C(F)(F)F)CC1 | JAK3 JH1 | binding | 1 µM | 97 |
| COC(=O)Nc1nc2ccc(C(=O)c3ccccc3)cc2[nH]1 | JAK3 | cell-free assay | 10 µM | 29 |
| C[C@@H]1CN(c2ccc3ncc(-c4ccc5[nH]nc(C6CC6)c5c4)n3n2)C[C@H](C)O1 | JAK3 | binding | 0.5 µM | 11 |
| CC(C)(C)c1ccc(-c2nc(CBr)nn2-c2cccc(O)c2)cc1 | JAK3 | cell-free assay | 10 µM | 65 |
| F[C@@H]1CCN(c2nccc(-c3cnn4ncccc34)n2)C1 | JAK3 JH1 | cell-free assay | 1 µM | 100 |
| O=C(NCc1ncc(C(F)(F)F)cc1Cl)c1ccc2c(c1)C1(CCS(=O)(=O)CC1)[C@H](C1CC1)N2S(=O)(=O)c1ccc(F)cc1 | JAK3 JH1 | cell-free assay | 1 µM | 79 |
| N#Cc1ccccc1CSc1nnc2c(n1)[nH]c1ccccc12 | JAK3 JH1 | binding | 10 µM | 93 |
| O=C(NCC1CCOCC1)c1n[nH]cc1NC(=O)c1c(F)cccc1F | JAK3 JH1 | binding | 1 µM | 91 |
| COc1cnc(Nc2cccc(S(N)(=O)=O)c2)nc1N1CCN(c2ccccc2)C(=O)C1 | JAK3 JH1 | binding | 1 µM | 16 |
| C[C@@]1(Cc2ccc(C#N)cc2)C(=O)N(c2cc(Cl)cc(Cl)c2)c2ncc(C(=O)NC3(c4nc(C5CCC5)no4)CC3)n21 | JAK3 JH1 | cell-free assay | 1 µM | 100 |
| O=C(c1ccc(Nc2nccc(-c3cc4ccccc4s3)n2)cc1)N1CCC(N2CCCC2)CC1 | JAK3 JH1 | binding | 1 µM | 0.4 |
| O=C(Nc1cccnn1)N1CCC(=Cc2cccc(Oc3ccc(C(F)(F)F)cn3)c2)CC1 | JAK3 JH1 | cell-free assay | 1 µM | 100 |
| COc1cnc(Nc2cccc(S(N)(=O)=O)c2)nc1N1CCN(c2ccccc2)CC1 | JAK3 JH1 | binding | 1 µM | 42 |
| O=S(=O)(NC1CCC(c2cc(F)ccc2F)(S(=O)(=O)c2ccc(Cl)cc2)CC1)C(F)(F)F (stereo not shown) | JAK3 JH1 | cell-free assay | 1 µM | 100 |
| C=CC(=O)N1CCC(C(=O)NCC(=O)N2CCN(c3nc(-c4cnc(N)nc4C(F)F)nc(N4CCOCC4)n3)CC2)CC1 | JAK3 JH1 | binding | 1 µM | 88 |
| O=C(c1ccc(Nc2ncc(Cl)c(-c3cc4ccccc4s3)n2)cc1)N1CCC(N2CCCC2)CC1 | JAK3 JH1 | binding | 1 µM | 0 |
| N[C@@H]1CCN(c2nccc(-c3cnn4ncccc34)n2)C1 | JAK3 JH1 | cell-free assay | 1 µM | 100 |
| O=C(NCCCN1CCOCC1)c1ccc(Nc2nccc(-c3cc4ccccc4s3)n2)cc1 | JAK3 JH1 | binding | 1 µM | 6.4 |
| Nc1c(C(=O)NCc2ccc(C(=O)NCCCC3CCCCC3)cc2)cnn1-c1ccccc1 | JAK3 JH1 | cell-free assay | 0.1 µM | 100 |
| CN(CCCC(F)(F)F)c1nccc(-c2cnn3ncccc23)n1 | JAK3 JH1 | cell-free assay | 1 µM | 71 |
